Entries after “also recorded” stand apart in the source; their conditions may differ.
How the values were obtained:
male adult Wistar rats = experiment: Serum biochemical parameters after repeated intravenous injection; assay type: in vivo, rat; conditions: ten injections at 72-hour intervals, vs control
Procedure, shortened: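 Male adult Wistar rats (five groups, ten per group) received free or Fe–Co MOF-loaded test compound i.v. at 0.4 or 0.8 mg/kg, ten injections every 72 h. Retro-orbital blood was centrifuged immediately at 5,000 rpm for 10 min. AST, ALT, BUN and creatinine were run on an autoanalyzer with commercial kits. Results are mean ± SD, tested by ANOVA with post hoc comparison against control.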

liver [1] = experiment: Liver MDA level; assay type: in vivo, rat; conditions: dose not given
Procedure, shortened: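 After ten i.v. injections 72 h apart of free or Fe–Co MOF-loaded test compound (0.4 or 0.8 mg/kg) in male Wistar rats, liver malondialdehyde was measured by a modified literature method. Assays were repeated three times. Results are mean ± SD, compared by ANOVA with post hoc test.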

liver [2] = experiment: Liver histopathology and semi-quantitative damage score; assay type: in vivo, rat
Procedure, shortened: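 Male Wistar rats received free or Fe–Co MOF-loaded test compound at 0.4 or 0.8 mg/kg i.v., ten doses 72 h apart. Fixed liver was ethanol-dehydrated, xylene-cleared, paraffin-embedded, microtome-sectioned and H&E-stained. Two specialists scored blindly on a 1–4 scale, and also rated pyknotic nuclei, inflammatory infiltration, bleeding and necrosis each 0–3. Results are mean ± SD.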

kidney = experiment: Kidney histopathology and semi-quantitative damage score; assay type: in vivo, rat; conditions: for kidney histopathological findings: Masson trichrome
Procedure, shortened: (§1)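 Fifty male adult Wistar rats were split into five groups (23–24 °C, 12 h light/dark). Test compound, free or loaded in Fe–Co MOF, was given at 0.4 or 0.8 mg/kg i.v., ten injections at 72 h intervals. Rats were euthanised with pentobarbital sodium 200 mg/kg. H&E sections were scored 1 (normal) to 4 (severe) against organ-specific lesion criteria, blinded, by two specialists.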

heart = experiment: Heart histopathology and semi-quantitative damage score; assay type: in vivo, rat; conditions: for heart histopathological findings: H&E
Procedure, shortened: as §1

testis = experiment: Testis histopathology and semi-quantitative damage score; assay type: in vivo, rat; conditions: for Testis damage score (TDS): scale 1 normal to 4 severe, mean ± SD
Procedure, shortened: as §1

[3] = cited from earlier work
[4] = 0.4 mg/kg i.v., scale 1 normal to 4 severe, mean ± SD

- serum creatinine levels (male adult Wistar rats; 0.4 mg/kg i.v.): elevation was not observed
- serum BUN levels (male adult Wistar rats; 0.8 mg/kg i.v.): no significant effect
- serum creatinine levels (male adult Wistar rats; 0.8 mg/kg i.v.): higher serum creatinine levels
- liver lipid peroxidation (liver [1]): significant increase
Structure (SMILES): CC(C)C[C@H](NC(=O)[C@H](CCc1ccccc1)NC(=O)CN1CCOCC1)C(=O)N[C@@H](Cc1ccccc1)C(=O)N[C@@H](CC(C)C)C(=O)[C@@]1(C)CO1 [CFZ, Carfilzomib]
- ALT levels (male adult Wistar rats; 0.8 mg/kg i.v.): significantly increased
- serum AST levels (male adult Wistar rats; 0.8 mg/kg i.v.): Significant elevation
- liver histopathological findings (liver [2]; 0.4 mg/kg i.v.): normal liver appearance
- Liver damage score (LDS) (liver [2]; [4]): 1.6 ± 0.51
- liver histopathological findings (liver [2]; 0.8 mg/kg i.v.): necrosis, inflammatory cell accumulation, and disarray of hepatic cords
- kidney histopathological findings (kidney; 0.4 mg/kg i.v.): normal proximal and distal tubules with normal-sized nuclei
- Renal damage score (RDS) (kidney; [4]): 1.5 ± 0.75
- kidney histopathological findings (kidney; 0.8 mg/kg i.v.): glomerulosclerosis characterized by swollen lining epithelium and narrowing of the proximal tubule lumen
- heart histopathological findings (heart; 0.4 mg/kg i.v.): mild inflammatory cell infiltration
- Heart damage score (HDS) (heart; [4]): 1.25 ± 0.46
- heart histopathological findings (heart; 0.8 mg/kg i.v., listed as free Carfilzomib): inflammatory cell infiltration, bleeding, and necrosis; also recorded: severe necrosis
- cardiotoxicity by histopathological data (heart; overall statement): severe cardiotoxicity
- testis histopathological findings (testis; 0.4 mg/kg i.v.): no evidence of inflammation, necrosis, or cellular infiltrates
- Testis damage score (TDS) (testis; 0.4 mg/kg i.v.): 1.2 ± 0.4
- testis histopathological findings (testis; 0.8 mg/kg i.v.): multinucleated giant Sertoli cells
- Testis damage score (TDS) (testis; 0.8 mg/kg i.v.): 1.42 ± 0.53
- half-life [3]: ~ 30 min

Source: article PMC12350853 (Discover Nano, 2025)
